Active and inactive are the calls of the source. The calls are words filed in the database; no cut-off is given here. A value given as a limit tells only on which side of the number the result lay.

In series [1] the test system is Plasmodium berghei. In words: Antiplasmodial activity against Plasmodium berghei KBG-173 infected in mouse assessed as mouse without parasitemia at 60 mg/kg, sc bid for 3 days measured on day 31. In kind it is functional, organism-based. Set-up: dose 60 mg/kg. Summed up: (§1)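 P. berghei KBG-173: 5 × 10⁶ infected erythrocytes injected intraperitoneally into male mice (24–30 g); parasitemia 1.0–3.7% by day 3. Oil suspension given subcutaneously twice daily at 160, 40 or 10 mg/kg on days 3–5 postinfection (totals 960/240/60 mg/kg); 4–5 mice per group. Blood films on day 6, then biweekly to day 31; film-negative on day 31 counted as cured.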

The test system of series [2] is Plasmodium falciparum. In words: Antimalarial activity against chloroquine-sensitive Plasmodium falciparum D6 after 48 hrs by [3H]hypoxanthine incorporation assay. In kind it is functional, organism-based. A digest of the protocol: (§2)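 [3H]hypoxanthine incorporation assay (Desjardins method, Milhous modification) with 48 h drug exposure. Compounds and controls were 2-fold diluted across 11 concentrations. IC50 was fitted by nonlinear logistic dose-response. Values are averaged where multiple results were generated, with relative errors usually <30%.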

Another series relates to THP-1. In words: Cytotoxicity against human THP1 cells after 1 to 4 hrs by MTS assay. Format: cell-based. Summed up:
(§3)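 HepG2 and THP-1 cells grown in RPMI 1640 with 10% FBS at 37 °C, 5% CO₂, and passaged twice weekly. Compounds applied as continuous exposure. Viability read by MTS reagent, 1–4 h incubation, absorbance at 490 nm; IC₅₀ derived.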
For orientation: Formazan colour is commonly taken as a measure of viable cells.

The subject of series [3] is Plasmodium berghei. In words: Antiplasmodial activity against Plasmodium berghei KBG-173 infected in sc dosed mouse administered bid for 3 days. Format: functional. Summed up:
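Male mice (24-30 g) were infected ip with 5 × 10⁶ P. berghei KBG-173-infected erythrocytes. Drug suspended in palm/peanut oil was given sc twice daily on days 3-5 post-infection at 160, 40 or 10 mg/kg per dose, 0.01 mL/g, in groups of 4-5. Blood films were taken day 6, then biweekly to day 31. Mice smear-negative on day 31 were counted cured. CD50 is the daily dose curing 50%.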

Series [4] relates to Plasmodium berghei. In words: Antiplasmodial activity against Plasmodium berghei KBG-173 infected in mouse assessed as mouse without parasitemia at 240 mg/kg, sc bid for 3 days measured on day 31. In kind it is functional, organism-based. On the set-up: dose 240 mg/kg. Summed up: as §1
Series [5] can be described thus: Half life in human liver microsomes at 1 uM by LCMS analysis. Format: ADME, Microsome. Summed up:
(§4)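 Compound at 1 μM final with 0.5 mg/mL pooled human or mouse liver microsomes, 1.3 mM NADP, 3.3 mM MgCl₂, 0.1 M PBS pH 7.4. Reaction started with 1 U/mL G6PD, shaken at 37 °C. Aliquots quenched with cold acetonitrile at 0, 10, 20, 30 and 60 min and quantified by LCMS. t₁/₂ taken from log plot of total ion chromatogram area remaining.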

The nature of series [6]: Half life in mouse liver microsomes at 1 uM by LCMS analysis. Format: ADME, Microsome. Summed up:
as §4
A general note: Liver microsomes are a subcellular fraction often used to study metabolism.

The subject of series [7] is Plasmodium falciparum. In words: Antimalarial activity against chloroquine/pyrimethamine-resistant Plasmodium falciparum W2 after 48 hrs by [3H]hypoxanthine incorporation assay. In kind it is functional, organism-based. A digest of the protocol:
as §2

For series [8], the system named is Plasmodium falciparum. In words: Antimalarial activity against multidrug-resistant Plasmodium falciparum TM91C235 after 48 hrs by [3H]hypoxanthine incorporation assay. Format: functional, organism-based. Summed up: as §2
Another series concerns HepG2. In words: Cytotoxicity against human HepG2 cells after 1 to 4 hrs by MTS assay. Format: cell-based. A digest of the protocol:
as §3

The term IC50 denotes the concentration that gives 50% inhibition. Low values mean inhibition by little substance, high ones a need for much substance. One may read the half-life as the time in which the quantity being followed falls by half. Turning to `CC[C@H]1OC(=O)[C@H](C)[C@@H](O[C@H]2C[C@@](C)(OC)[C@@H](O)[C@H](C)O2)[C@H](C)[C@@H](O[C@@H]2O[C@H](C)C[C@H](N(C)C)[C@H]2O)[C@](C)(O)C[C@@H](C)CN(CCCNC(=O)Nc2ccc3ccccc3c2)[C@H](C)[C@@H](O)[C@]1(C)O`, the result in the series on Plasmodium berghei [1] and in the series on Plasmodium berghei [4] was inactive. For the same molecule, the IC50 with Plasmodium falciparum [2] turned out to be 138 nM; in the series on THP-1, 40 µM; with Plasmodium falciparum [7], 127 nM; in the series with Plasmodium falciparum [8], 81 nM; with HepG2, 48 µM. This molecule also registered a CD50 in the series with Plasmodium berghei [3] of over 960 mg/kg. The half-life at 1 µM in series [5] and in series [6] was over 120 min each time.
On to `CC[C@H]1OC(=O)[C@H](C)[C@@H](O[C@H]2C[C@@](C)(OC)[C@@H](O)[C@H](C)O2)[C@H](C)[C@@H](O[C@@H]2O[C@H](C)C[C@H](N(C)C)[C@H]2O)[C@](C)(O)C[C@@H](C)CN(CCCNC(=S)NCCc2ccccc2)[C@H](C)[C@@H](O)[C@]1(C)O`, for which the result with Plasmodium berghei [1] was inactive. The IC50 with Plasmodium falciparum [2] worked out at 215 nM; in the series on THP-1, 23 µM; in the series on Plasmodium falciparum [7] it was 167 nM; in the series with Plasmodium falciparum [8] it was 200 nM; in the series with HepG2 it was 47 µM. The molecule also showed a CD50 in the series with Plasmodium berghei [3] of 780 mg/kg. In addition, the half-life at 1 µM in [5] and in series [6] was over 120 min throughout.
As for `CC[C@H]1OC(=O)[C@H](C)[C@@H](O[C@H]2C[C@@](C)(OC)[C@@H](O)[C@H](C)O2)[C@H](C)[C@@H](O[C@@H]2O[C@H](C)C[C@H](N(C)C)[C@H]2O)[C@](C)(O)C[C@@H](C)CN(CCCNC(=S)Nc2cccc3ccccc23)[C@H](C)[C@@H](O)[C@]1(C)O`, the IC50 with Plasmodium falciparum [2] stood at 116 nM; with THP-1 it was 40 µM; with Plasmodium falciparum [7], 155 nM; with Plasmodium falciparum [8], 131 nM; with HepG2, 48 µM. Also, in the series with Plasmodium berghei [3], the CD50 was determined as 195 mg/kg. Besides, the half-life at 1 µM in series [5] and in series [6] was over 120 min throughout.
Turning to `CC[C@H]1OC(=O)[C@H](C)[C@@H](O[C@H]2C[C@@](C)(OC)[C@@H](O)[C@H](C)O2)[C@H](C)[C@@H](O[C@@H]2O[C@H](C)C[C@H](N(C)C)[C@H]2O)[C@](C)(O)C[C@@H](C)CN(CCCN(CCC#N)C(=S)NCc2ccccc2)[C@H](C)[C@@H](O)[C@]1(C)O`, the IC50 in the series on Plasmodium falciparum [2] came to 204 nM; in the series on THP-1, 11 µM; in the series with Plasmodium falciparum [7], 139 nM; with Plasmodium falciparum [8] it was 126 nM; in the series with HepG2 it was 44 µM. Also, in the series on Plasmodium berghei [3], the CD50 is over 960 mg/kg. The half-life at 1 µM in series [5] and in series [6] was over 120 min in each case.
On to `CC[C@H]1OC(=O)[C@H](C)[C@@H](O[C@H]2C[C@@](C)(OC)[C@@H](O)[C@H](C)O2)[C@H](C)[C@@H](O[C@@H]2O[C@H](C)C[C@H](N(C)C)[C@H]2O)[C@](C)(O)C[C@@H](C)CN(CCCNC(=O)Nc2cccc3ccccc23)[C@H](C)[C@@H](O)[C@]1(C)O`, for which the IC50 was 215 nM in the series on Plasmodium falciparum [2]; over 50 µM in the series with THP-1; 173 nM in the series with Plasmodium falciparum [7]; 131 nM in the series on Plasmodium falciparum [8]; over 50 µM in the series on HepG2. The molecule further returned a CD50 in the series on Plasmodium berghei [3] of 150 mg/kg. Moreover, the half-life at 1 µM in series [5] and in series [6] was over 120 min throughout.
For the molecule `CC[C@H]1OC(=O)[C@H](C)[C@@H](O[C@H]2C[C@@](C)(OC)[C@@H](O)[C@H](C)O2)[C@H](C)[C@@H](O[C@@H]2O[C@H](C)C[C@H](N(C)C)[C@H]2O)[C@](C)(O)C[C@@H](C)CN(CCNC(=O)Nc2ccccc2)[C@H](C)[C@@H](O)[C@]1(C)O`, the IC50 is 223 nM in the series on Plasmodium falciparum [2]; 27 µM with THP-1; 67 nM in the series on Plasmodium falciparum [7]; 103 nM in the series with Plasmodium falciparum [8]; 48 µM with HepG2. For the same molecule, the half-life at 1 µM in series [5] and in series [6] was over 120 min each time.
On to `CC[C@H]1OC(=O)[C@H](C)[C@@H](O[C@H]2C[C@@](C)(OC)[C@@H](O)[C@H](C)O2)[C@H](C)[C@@H](O[C@@H]2O[C@H](C)C[C@H](N(C)C)[C@H]2O)[C@](C)(O)C[C@@H](C)CN(CCNC(=O)Nc2ccc3ccccc3c2)[C@H](C)[C@@H](O)[C@]1(C)O`, for which the IC50 in the series on Plasmodium falciparum [2] came to 71 nM; with THP-1, 5 µM; with Plasmodium falciparum [7], 30 nM; in the series with Plasmodium falciparum [8], 24 nM; with HepG2 it was 9 µM. The half-life at 1 µM in series [5] and in [6] was over 120 min throughout.
As for `CC[C@H]1OC(=O)[C@H](C)[C@@H](O[C@H]2C[C@@](C)(OC)[C@@H](O)[C@H](C)O2)[C@H](C)[C@@H](O[C@@H]2O[C@H](C)C[C@H](N(C)C)[C@H]2O)[C@](C)(O)C[C@@H](C)CN(CCCN(CCC#N)C(=O)NC(C)c2cccc3ccccc23)[C@H](C)[C@@H](O)[C@]1(C)O` (stereo partly specified), the 50% inhibitory concentration (IC50) in the series on Plasmodium falciparum [2] worked out at 200 nM; in the series on THP-1 it was 40 µM; with Plasmodium falciparum [7], 136 nM; in the series on Plasmodium falciparum [8], 97 nM; with HepG2, 48 µM. Also, the CD50 with Plasmodium berghei [3] stood at 510 mg/kg. For the same molecule, the result with Plasmodium berghei [4] was inactive. Further, the half-life at 1 µM in series [5] and in series [6] was over 120 min in each case.
Regarding `CC[C@H]1OC(=O)[C@H](C)[C@@H](O[C@H]2C[C@@](C)(OC)[C@@H](O)[C@H](C)O2)[C@H](C)[C@@H](O[C@@H]2O[C@H](C)C[C@H](N(C)C)[C@H]2O)[C@](C)(O)C[C@@H](C)CN(CCNC(=S)NCc2ccccc2)[C@H](C)[C@@H](O)[C@]1(C)O`, the IC50 was found to be 109 nM in the series on Plasmodium falciparum [2]; 9 µM with THP-1; 72 nM in the series on Plasmodium falciparum [7]; 106 nM in the series on Plasmodium falciparum [8]; 14 µM in the series on HepG2. For the same molecule, the half-life at 1 µM in series [5] and in [6] was over 120 min in each case.
Regarding `CC[C@H]1OC(=O)[C@H](C)[C@@H](O[C@H]2C[C@@](C)(OC)[C@@H](O)[C@H](C)O2)[C@H](C)[C@@H](O[C@@H]2O[C@H](C)C[C@H](N(C)C)[C@H]2O)[C@](C)(O)C[C@@H](C)CN(CCN(CCC(N)=O)C(=O)Nc2ccc3ccccc3c2)[C@H](C)[C@@H](O)[C@]1(C)O`, the IC50 in the series with Plasmodium falciparum [2] is 190 nM; in the series on THP-1 it was 7 µM; with Plasmodium falciparum [7] it was 62 nM; with Plasmodium falciparum [8] it was 39 nM; with HepG2, 13 µM. Further, the half-life at 1 µM in [5] and in [6] was over 120 min throughout.
As for `CC[C@H]1OC(=O)[C@H](C)[C@@H](O[C@H]2C[C@@](C)(OC)[C@@H](O)[C@H](C)O2)[C@H](C)[C@@H](O[C@@H]2O[C@H](C)C[C@H](N(C)C)[C@H]2O)[C@](C)(O)C[C@@H](C)CN(CCNC(=O)NCc2ccccc2)[C@H](C)[C@@H](O)[C@]1(C)O`, the IC50 is 320 nM with Plasmodium falciparum [2]; 35 µM in the series with THP-1; 287 nM in the series on Plasmodium falciparum [7]; 170 nM in the series with Plasmodium falciparum [8]; over 50 µM in the series with HepG2. Besides, the half-life at 1 µM in series [5] and in [6] was over 120 min in each case.
As for `CC[C@H]1OC(=O)[C@H](C)[C@@H](O[C@H]2C[C@@](C)(OC)[C@@H](O)[C@H](C)O2)[C@H](C)[C@@H](O[C@@H]2O[C@H](C)C[C@H](N(C)C)[C@H]2O)[C@](C)(O)C[C@@H](C)CN(CCN(CCC#N)C(=S)NCCc2ccccc2)[C@H](C)[C@@H](O)[C@]1(C)O`, the IC50 was 295 nM in the series on Plasmodium falciparum [2]; 6 µM in the series with THP-1; 64 nM with Plasmodium falciparum [7]; 369 nM in the series on Plasmodium falciparum [8]; 7 µM with HepG2. Also, the half-life at 1 µM in [5] and in series [6] was over 120 min in each case.
Take `CC[C@H]1OC(=O)[C@H](C)[C@@H](O[C@H]2C[C@@](C)(OC)[C@@H](O)[C@H](C)O2)[C@H](C)[C@@H](O[C@@H]2O[C@H](C)C[C@H](N(C)C)[C@H]2O)[C@](C)(O)C[C@@H](C)CN(CCNC(=S)Nc2ccccc2)[C@H](C)[C@@H](O)[C@]1(C)O`: the IC50 with Plasmodium falciparum [2] came out at 183 nM; in the series with THP-1, 16 µM; in the series on Plasmodium falciparum [7], 443 nM; in the series with Plasmodium falciparum [8] it was 113 nM; in the series with HepG2 it was 48 µM. Further, the half-life at 1 µM in [5] and in series [6] was over 120 min in each case.

These data come from ChEMBL document CHEMBL1772969, “Synthesis, structure-activity relationship, and antimalarial activity of ureas and thioureas of 15-membered azalides” (J Med Chem, 2011).
